ChEMBL document CHEMBL3992547, “Antimicrobial activity of rhodanine-3-acetic acid derivatives” (Bioorg Med Chem, 2017)
In brackets after ≈: the same amount, converted by molar mass. Activity calls are given as the source filed them. The calls are words filed in the database; no cut-off is given here.

Key:
[1] = test system: Enterococcus; experiment: Antibacterial activity against Enterococcus sp. J 14365/08 incubated for 24 hrs under dark condition by microdilution broth assay; conditions: J 14365/08, 24 h
[2] = test system: Staphylococcus aureus; experiment: Antibacterial activity against methicillin-resistant Staphylococcus aureus H 5996/08 incubated for 48 hrs under dark condition by microdilution broth assay; format: functional; conditions: H 5996/08, 48 h
In short: (§1)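 Microdilution broth method modified per M07-A07, in Mueller-Hinton broth adjusted to pH 7.4 (±0.2). Inoculum made in sterile water to 0.5 McFarland (1.5 × 10⁸ CFU/mL). Plates incubated in the dark at 35 °C in a humid atmosphere, with reads at 24 and 48 h. MIC taken as at least 95% growth reduction (IC₉₅) versus control.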

[3] = test system: Mycobacterium kansasii; experiment: Antimycobacterial activity against Mycobacterium kansasii isolate 235/80 after 14 days by micromethod; format: functional; conditions: isolate 235/80, 336 h
[4] = test system: Staphylococcus aureus; experiment: Antibacterial activity against methicillin-resistant Staphylococcus aureus H 5996/08 incubated for 24 hrs under dark condition by microdilution broth assay; format: functional; conditions: H 5996/08, 24 h
In short: as §1

[5] = test system: Pseudomonas aeruginosa; experiment: Antibacterial activity against Pseudomonas aeruginosa CCM 1961 up to 500 uM incubated for 24 to 48 hrs under dark condition by microdilution broth assay; format: functional
In short: (§2)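 Broth microdilution per M07-A07, modified, in Mueller-Hinton broth adjusted to pH 7.4 (±0.2). Inoculum is prepared in sterile water to McFarland 0.5 (1.5 × 10⁸ CFU/mL). Plates are incubated in the dark at 35 °C in humid air. MIC is read after 24 and 48 h as at least 95% growth reduction versus control (IC₉₅).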

[6] = test system: Mycobacterium kansasii; experiment: Antimycobacterial activity against Mycobacterium kansasii isolate 235/80 after 21 days by micromethod; format: functional; conditions: isolate 235/80, 504 h
[7] = test system: Mycobacterium avium; experiment: Antimycobacterial activity against Mycobacterium avium 330/88 measured after 21 days by micromethod; format: functional; conditions: 330/88, 504 h
[8] = test system: Staphylococcus aureus; experiment: Antibacterial activity against Staphylococcus aureus CCM 4516/08 incubated for 48 hrs under dark condition by microdilution broth assay; format: functional; conditions: CCM 4516/08, 48 h
In short: as §2

[9] = test system: Mycobacterium tuberculosis; experiment: Antimycobacterial activity against Mycobacterium tuberculosis H37Rv 331/88 measured after 14 days by micromethod; format: functional; conditions: H37Rv 331/88, 336 h
[10] = test system: Mycobacterium kansasii; experiment: Antimycobacterial activity against Mycobacterium kansasii isolate 235/80 after 7 days by micromethod; format: functional; conditions: isolate 235/80, 168 h
[11] = test system: Escherichia coli; experiment: Antibacterial activity against Escherichia coli CCM 4517 incubated for 48 hrs under dark condition by microdilution broth assay; format: functional; conditions: CCM 4517, 48 h
In short: as §2

[12] = test system: Pichia kudriavzevii; experiment: Antifungal activity against Candida krusei E28 after 24 to 48 hrs hrs by microdilution broth assay; format: functional
In short: (§3)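 Broth microdilution per CLSI M27-A3 and M38-A2 in RPMI 1640 with glutamine, buffered to pH 7.0 with MOPS. Compounds are diluted in DMSO. Final inoculum is 5 × 10³ CFU/mL for yeasts and 0.5–5 × 10⁴ CFU/mL for moulds. Plates are incubated in the dark at 35 °C in humid air and read visually and/or at 540 nm after 24 and 48 h. MIC is ≥80% growth reduction (IC₈₀) for yeasts and ≥50% (IC₅₀) for filamentous fungi.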

[13] = test system: Staphylococcus epidermidis; experiment: Antibacterial activity against Staphylococcus epidermidis H 6966/08 incubated for 48 hrs under dark condition by microdilution broth assay; format: functional; conditions: H 6966/08, 48 h
In short: as §2

[14] = test system: Enterococcus; experiment: Antibacterial activity against Enterococcus sp. J 14365/08 incubated for 48 hrs under dark condition by microdilution broth assay; conditions: J 14365/08, 48 h
[15] = test system: Escherichia coli; experiment: Antibacterial activity against Escherichia coli CCM 4517 incubated for 24 hrs under dark condition by microdilution broth assay; format: functional; conditions: CCM 4517, 24 h
In short: as §2

[16] = Solubility of the compound in Sula's semisynthetic medium up to 1 mM; format: physicochemical
[17] = test system: Mycobacterium avium; experiment: Antimycobacterial activity against Mycobacterium avium 330/88 measured after 14 days by micromethod; format: functional; conditions: 330/88, 336 h
[18] = test system: Staphylococcus aureus; experiment: Antibacterial activity against Staphylococcus aureus CCM 4516/08 incubated for 24 hrs under dark condition by microdilution broth assay; format: functional; conditions: CCM 4516/08, 24 h
In short: as §2

[19] = test system: Lichtheimia corymbifera; experiment: Antifungal activity against Absidia corymbifera 272 after 24 to 48 hrs hrs by microdilution broth assay; format: functional
In short: as §3

[20] = test system: Klebsiella pneumoniae; experiment: Antibacterial activity against ESBL positive Klebsiella pneumoniae J 14368/08 up to 500 uM incubated for 24 to 48 hrs under dark condition by microdilution broth assay; format: functional
In short: as §2

[21] = test system: Mycobacterium kansasii; experiment: Antimycobacterial activity against Mycobacterium kansasii isolate 6509/96 after 7 days by micromethod; format: functional; conditions: isolate 6509/96, 168 h
[22] = test system: Staphylococcus epidermidis; experiment: Antibacterial activity against Staphylococcus epidermidis H 6966/08 incubated for 24 hrs under dark condition by microdilution broth assay; format: functional; conditions: H 6966/08, 24 h
In short: as §2

[23] = test system: Klebsiella pneumoniae; experiment: Antibacterial activity against Klebsiella pneumoniae D 11750/08 up to 500 uM incubated for 24 to 48 hrs under dark condition by microdilution broth assay; format: functional
In short: as §2

[24] = test system: Mycobacterium kansasii; experiment: Antimycobacterial activity against Mycobacterium kansasii isolate 6509/96 after 21 days by micromethod; format: functional; conditions: isolate 6509/96, 504 h
[25] = test system: Mycobacterium tuberculosis; experiment: Antimycobacterial activity against Mycobacterium tuberculosis H37Rv 331/88 measured after 21 days by micromethod; format: functional; conditions: H37Rv 331/88, 504 h
[26] = test system: Mycobacterium kansasii; experiment: Antimycobacterial activity against Mycobacterium kansasii isolate 6509/96 after 14 days by micromethod; format: functional; conditions: isolate 6509/96, 336 h

O=C(O)CN1C(=O)/C(=C/c2cc(Br)ccc2O)SC1=S
MIC95 [1]: 500 µM (≈ 187 µg/mL)
MIC95 [2]: 125 µM (≈ 46.8 µg/mL)
MIC [3]: 62.5 µM (≈ 23.4 µg/mL)
MIC95 [4]: 125 µM (≈ 46.8 µg/mL)
Activity [5]: inactive
MIC [6]: 62.5 µM (≈ 23.4 µg/mL)
MIC [7]: 62.5 µM (≈ 23.4 µg/mL)
MIC95 [8]: 250 µM (≈ 93.6 µg/mL)
MIC [9]: 32 µM (≈ 12 µg/mL)
MIC [10]: 62.5 µM (≈ 23.4 µg/mL)
MIC95 [11]: 500 µM (≈ 187 µg/mL)
Activity [12]: inactive
MIC95 [13]: 62.5 µM (≈ 23.4 µg/mL)
MIC95 [14]: 500 µM (≈ 187 µg/mL)
MIC95 [15]: 500 µM (≈ 187 µg/mL)
solubility [16]: Soluble
MIC [17]: 62.5 µM (≈ 23.4 µg/mL)
MIC95 [18]: 250 µM (≈ 93.6 µg/mL)
Activity [19]: inactive
Activity [20]: inactive
MIC [21]: 62.5 µM (≈ 23.4 µg/mL)
MIC95 [22]: 62.5 µM (≈ 23.4 µg/mL)
Activity [23]: inactive
MIC [24]: 250 µM (≈ 93.6 µg/mL)
MIC [25]: 62.5 µM (≈ 23.4 µg/mL)
MIC [26]: 125 µM (≈ 46.8 µg/mL)

O=C(CN1C(=O)/C(=C/c2ccccn2)SC1=S)Nc1ccc(Cl)cc1
MIC95 [1]: 125 µM (≈ 48.7 µg/mL)
MIC95 [2]: > 125 µM
MIC [3]: > 250 µM
MIC95 [4]: > 125 µM
Activity [5]: inactive
MIC [6]: > 250 µM
MIC [7]: > 250 µM
MIC95 [8]: > 125 µM
MIC [9]: > 250 µM
MIC [10]: > 250 µM
MIC95 [11]: > 125 µM
Activity [12]: inactive
MIC95 [13]: > 125 µM
MIC95 [14]: > 125 µM
MIC95 [15]: > 125 µM
solubility [16]: Soluble
MIC [17]: > 250 µM
MIC95 [18]: > 125 µM
Activity [19]: inactive
Activity [20]: inactive
MIC [21]: > 250 µM
MIC95 [22]: > 125 µM
Activity [23]: inactive
MIC [24]: > 250 µM
MIC [25]: > 250 µM
MIC [26]: > 250 µM

O=C(CN1C(=O)/C(=C/c2cc(Cl)ccc2O)SC1=S)Nc1ccc(Cl)cc1
MIC95 [1]: > 250 µM
MIC95 [2]: > 250 µM
MIC [3]: 125 µM (≈ 54.9 µg/mL)
MIC95 [4]: 125 µM (≈ 54.9 µg/mL)
Activity [5]: inactive
MIC [6]: 250 µM (≈ 110 µg/mL)
MIC [7]: 250 µM (≈ 110 µg/mL)
MIC95 [8]: > 250 µM
MIC [9]: 16 µM (≈ 7.03 µg/mL)
MIC [10]: 125 µM (≈ 54.9 µg/mL)
MIC95 [11]: > 250 µM
Activity [12]: inactive
MIC95 [13]: > 250 µM
MIC95 [14]: > 250 µM
MIC95 [15]: > 250 µM
solubility [16]: Insoluble
MIC [17]: 250 µM (≈ 110 µg/mL)
MIC95 [18]: 250 µM (≈ 110 µg/mL)
Activity [19]: inactive
Activity [20]: inactive
MIC [21]: 125 µM (≈ 54.9 µg/mL)
MIC95 [22]: 250 µM (≈ 110 µg/mL)
Activity [23]: inactive
MIC [24]: 250 µM (≈ 110 µg/mL)
MIC [25]: 32 µM (≈ 14.1 µg/mL)
MIC [26]: 250 µM (≈ 110 µg/mL)

O=C(O)CN1C(=O)/C(=C/c2cccc(O)c2)SC1=S
MIC95 [1]: 500 µM (≈ 148 µg/mL)
MIC95 [2]: > 500 µM
MIC [3]: 1000 µM (≈ 295 µg/mL)
MIC95 [4]: 500 µM (≈ 148 µg/mL)
Activity [5]: inactive
MIC [6]: 1000 µM (≈ 295 µg/mL)
MIC [7]: > 1000 µM
MIC95 [8]: > 500 µM
MIC [9]: 1000 µM (≈ 295 µg/mL)
MIC [10]: 1000 µM (≈ 295 µg/mL)
MIC95 [11]: > 500 µM
Activity [12]: inactive
MIC95 [13]: > 500 µM
MIC95 [14]: > 500 µM
MIC95 [15]: > 500 µM
solubility [16]: Soluble
MIC [17]: > 1000 µM
MIC95 [18]: > 500 µM
Activity [19]: inactive
Activity [20]: inactive
MIC [21]: 500 µM (≈ 148 µg/mL)
MIC95 [22]: > 500 µM
Activity [23]: inactive
MIC [24]: 1000 µM (≈ 295 µg/mL)
MIC [25]: 1000 µM (≈ 295 µg/mL)
MIC [26]: 1000 µM (≈ 295 µg/mL)

O=C(CN1C(=O)CSC1=S)Nc1ccc(Cl)cc1
MIC95 [1]: 500 µM (≈ 150 µg/mL)
MIC95 [2]: > 500 µM
MIC [3]: 500 µM (≈ 150 µg/mL)
MIC95 [4]: > 500 µM
Activity [5]: inactive
MIC [6]: 500 µM (≈ 150 µg/mL)
MIC [7]: 1000 µM (≈ 301 µg/mL)
MIC95 [8]: > 500 µM
MIC [9]: 32 µM (≈ 9.63 µg/mL)
MIC [10]: 250 µM (≈ 75.2 µg/mL)
MIC95 [11]: > 500 µM
Activity [12]: inactive
MIC95 [13]: > 500 µM
MIC95 [14]: > 500 µM
MIC95 [15]: > 500 µM
solubility [16]: Soluble
MIC [17]: 1000 µM (≈ 301 µg/mL)
MIC95 [18]: > 500 µM
Activity [19]: inactive
Activity [20]: inactive
MIC [21]: 125 µM (≈ 37.6 µg/mL)
MIC95 [22]: 500 µM (≈ 150 µg/mL)
Activity [23]: inactive
MIC [24]: 250 µM (≈ 75.2 µg/mL)
MIC [25]: 62.5 µM (≈ 18.8 µg/mL)
MIC [26]: 250 µM (≈ 75.2 µg/mL)

NNC(=O)c1ccncc1 [ISONIAZID]
MIC [3]: > 250 µM
MIC [6]: > 250 µM
MIC [7]: > 250 µM
MIC [9]: 0.5 µM (≈ 0.0686 µg/mL)
MIC [10]: > 250 µM
MIC [17]: > 250 µM
MIC [21]: 4 µM (≈ 0.549 µg/mL)
MIC [24]: 16 µM (≈ 2.19 µg/mL)
MIC [25]: 1 µM (≈ 0.137 µg/mL)
MIC [26]: 8 µM (≈ 1.1 µg/mL)
